Only some compounds are listed: those with a hit (about 3.1% of all), similar ones and a draw of the others.
INS-1E GSIS act = primary screen for activators of insulin secretion dependent on glucose, INS-1E cells, GLuc reporter luminescence. activation, % at 16.6 µM. INS-1E GLuc reporter insulin secretion, 2-3 h. hit rate 0.61% among 370,000;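 active = lowest replicate activation of at least 40%, so every replicate reaches that level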
F508del corr = CFTR F508del correction in bronchial cells; CFBE cells, YFP halide quenching; stimulated with forskolin plus potentiator P3; % fluorescence drop versus neutral controls; AID 720511; hit rate 0.36% among 350,000; activity (quench increase), % at 7.58 µM;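 active = mean added fluorescence quench of at least 8% versus neutral control, with both replicates also reaching 8%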;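 note: cells transiently co-express mutant CFTR-F508del with the halide-sensitive YFP; corrector assay measuring rescue of mutant channel to the surface after 24 h compound exposure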
miR-122 sensor = miR-122 inhibition in Huh7 cells. activation (reporter increase), % at 12.5 µM. AID 602342. Huh7 miR-122 Renilla luciferase sensor, 48 h; neutral wells = 0, positive control = 100. hit rate 0.3% among 340,000;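 active = mean replicate activation score at least 90 and every replicate individually at or above 90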;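 note: higher luciferase means less miR-122 activity so hits act as miR-122 inhibitors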
Env fusion inh = inhibitors of HIV Env-mediated cell fusion | HeLa-JRFL Env/CEM21 cell fusion, luciferase | inhibition, % at 12.3 µM | hit rate 1.1% among 360,000 | AID 651610;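 active = mean replicate inhibition score of at least 50 and every replicate individually at or above 50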
Cneo AK release = Cryptococcus neoformans lysis via adenylate kinase release. lysis activity, % at 15 µM. AID 651654. C. neoformans lysis, adenylate kinase release luminescence, 4 h; normalised: neutral wells 0, clomiphene wells 100. hit rate 0.2% among 360,000;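 active = mean lysis activity across replicates of at least 80%, whatever share of replicates individually reach that level; inactive = mean lysis activity below 80%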
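Material – log-phase Cryptococcus neoformans yeast cells · Input – 5 × 10^6 yeast cells/mL · Medium – fresh YPD growth medium · Doses – single compound concentration per well · Timing – static 4 h at 37 °C with compound, 1 h detection · Detection – adenylate kinase release luminescence · Read-out – signal increase indicating cell lysis · Control set – Clomiphene as positive lysis control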
Ecoli rRNA inh = inhibitors of bacterial rRNA selective over humanized ribosomes | E. coli WT GFP vs humanized-ribosome RFP mutants, fluorescence, 24 h; active compounds read low; DMSO median 0, no signal -100 | GFP signal change (wild-type ribosome), % (concentration not given with the values) | hit rate 1.6% among 350,000;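 active = significant combined selectivity score with lowered wild-type GFP, culture density cut under 30%, mutant RFP and density less affected; inactive = any of these conditions unmet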
A number is an active result; - = inactive; . = not tested or not shown; [ ] = dose if it differs, or a comment.

SMILES | INS-1E GSIS act | F508del corr | miR-122 sensor | Env fusion inh | Cneo AK release | Ecoli rRNA inh
CNC(=O)c1ccsc1NC(=O)c1ccccc1 | - | - | - | - | - | -
O=C(CSc1nnc(-c2ccc(Br)cc2)o1)Nc1cccc(C(=O)O)c1 | - | - | - | 88 | - | -
COc1ccc(C(=O)OCC(=O)c2c[nH]c3ccccc23)c(OC)c1 | - | - | - | - | - | -
O=c1[nH]cnc2c1c(-c1ccccc1)cn2-c1ccccc1 | - | - | - | - | - | -31
COc1ccccc1/C=C/C1(C(=O)NC2CCCC2)CC(=O)N1c1ccc(C)cc1 (centres undefined) | . | . | - | - | - | .
O=C(NC(=S)Nc1ccccc1N1CCCC1)c1cccs1 | - | . | . | - | - | -
COc1ccc(S(=O)(=O)N(C)C[C@H]2OCCCC[C@H](C)Oc3ccc(NS(=O)(=O)c4ccc(F)cc4)cc3C(=O)N([C@@H](C)CO)C[C@H]2C)cc1 | - | - | - | - | - | -
COc1ccc(-n2cc(-c3ccccc3)[n+]3c2CCCCC3)cc1 | - | - | . | - | . | -30
CCNC(=O)Nc1ccc2c(c1)C(=O)N(C)[C@H]1CC[C@@H](CC(=O)NCC3CC3)O[C@H]1CO2 | - | - | - | - | - | -
COc1cc(/C=C/C(=O)c2ccc([N+](=O)[O-])o2)ccc1O | - | - | . | - | - | -24
Cc1ccc(SCc2c(C(=O)N/N=C/c3ccccc3)nnn2-c2nonc2N)cc1 | - | - | . | - | . | -16
COCCCN=C1NN=C(c2cc(C)n(Cc3ccco3)c2C)CS1 | - | 18 | . | - | . | -
CCCCC1(Cc2ccc(OC)c([N+](=O)[O-])c2)C(=O)N(c2ccccc2)N(c2ccccc2)C1=O | . | . | - | 118 | - | .
O=C(C[C@@H]1CC[C@H](NC(=O)c2ccc3c(c2)OCO3)[C@@H](CO)O1)NC1Cc2ccccc2C1 | - | - | - | - | - | -
Cc1cc(Cl)ccc1OCC(=O)NCCCN1CCOCC1 | . | . | - | . | . | .
O=C(CCCN1C(=O)C(=Cc2ccc3c(c2)OCO3)SC1=S)Nc1ccc(C(=O)O)c(O)c1 | - | - | - | - | - | -26.2
Cc1c(N/N=C(\C#N)C(=O)c2ccc(Cl)cc2)c(=O)n(-c2ccccc2)n1C | - | . | . | - | . | .
Cc1ccc(S(=O)(=O)N(C)C[C@H]2Oc3ccc(NS(=O)(=O)c4c(C)noc4C)cc3CC(=O)N([C@H](C)CO)C[C@H]2C)cc1 | - | - | - | - | - | -
C[C@H](CO)N1C[C@H](C)[C@H](CN(C)C(=O)CC2CC2)Oc2ncc(-c3ccc(C#N)cc3)cc2C1=O | - | - | - | - | - | -
CCCNc1c(NS(=O)(=O)c2ccc(C(C)(C)C)cc2)c(=O)oc2ccccc12 | - | - | - | - | - | -
Cc1ccccc1NC(=S)NC(=O)CCc1ccccc1 | - | . | - | - | 103 | .
CNc1snc(C)c1C(=O)OC(C)C(=O)c1ccc(F)cc1 (centres undefined) | - | - | . | - | - | -24
Cc1ccsc1C(=O)OCC(=O)Nc1ccc(Cl)cn1 | - | - | - | . | - | -23
C[C@H](CO)N1C[C@H](C)[C@H](CN(C)C(=O)Nc2ccc(C(F)(F)F)cc2)Oc2ccc(NC(=O)Nc3ccc4c(c3)OCO4)cc2C1=O | - | - | - | - | - | -
C[C@@H]1CN([C@H](C)CO)C(=O)Cc2cc(NC(=O)Nc3cccc4ccccc34)ccc2O[C@H]1CN(C)C(=O)Nc1ccc(F)cc1 | - | - | - | - | - | -
SMILES | INS-1E GSIS act | F508del corr | miR-122 sensor | Env fusion inh | Cneo AK release | Ecoli rRNA inh
CC(NC(=O)c1cc(S(=O)(=O)N(C)C)ccc1N1CCCC1)C1CC2CCC1C2 (centres undefined) | - | - | . | 72 | . | -
Cc1nc2c(-c3ccc(F)cc3)c(C)nn2c(C)c1CCC(=O)NC(C)CCc1ccco1 (centres undefined) | - | - | - | 65.2 | - | -
Cc1ccc(-c2nc3cc(C)c(Br)c(C)n3c2CC2CCCCC2)cc1 | - | - | . | - | . | -
COCCCNC(=S)N1CCN(c2nc(-c3ccc(F)cc3)cs2)CC1 | - | - | - | 108 | - | -
CCOC(=O)c1c(N)sc(C(=O)Nc2ccccc2)c1C | - | - | . | - | . | -
CCn1c2c(c(=N)c3c1CCC3)CCCC2 | - | - | - | - | - | -
Cc1ccc(CN(C)C(=O)c2ccccc2Sc2ccccc2C#N)cc1 | - | - | - | - | - | -
O=S(=O)(c1ccc(F)cc1)N(CCO)CC(O)Cn1c2ccccc2c2ccccc21 (centres undefined) | . | . | - | 66 | - | .
C[C@H]1CN([C@@H](C)CO)C(=O)c2cc(C3=CCCCC3)cnc2O[C@H]1CN(C)C(=O)c1ccccn1 | - | - | - | - | - | -
FC(F)(F)Oc1ccc(NC(=S)Nc2ccccc2N2CCOCC2)cc1 | - | - | - | - | - | -51
Cc1cc(C)c2c(c1)C1(OCCO1)C(=O)N2 | - | - | - | - | - | -
C#CCNC(=O)C1=C[C@H](C(C)(C)C)C[C@H](OCc2ccc(CO)cc2)O1 | - | - | - | - | - | -
CC1=CC(C)(C)N(S(=O)(=O)c2ccc(C)cc2)c2cc(C)ccc21 | . | . | 94 | . | - | .
O=C(C[C@@H]1CC[C@@H](NC(=O)c2ccncc2)[C@H](CO)O1)NCCc1ccncc1 | - | - | . | 62[16.7 µM] | - | -
Clc1cccc(CN2CCN(Cc3nc(CCc4ccccc4)no3)CC2)c1 | - | - | - | - | - | -32
CCCNC(=O)N1CC2(CN(S(C)(=O)=O)C2)c2c(n(C)c3cc(OC)ccc23)[C@H]1CO | - | - | . | . | . | -
O=C(COC(=O)c1ccc(-c2ccc([N+](=O)[O-])cc2)o1)NC(=O)NC1CCCCC1 | . | . | - | - | - | -33
COCCn1c(C)cc(C2=NNC(=NC3CC3)SC2)c1C | - | - | . | 57 | . | -
Cc1c(O)c(=O)n(-c2ccccc2)n1C | - | - | - | - | - | -16.0
COc1cccc(C(=O)OCCCOC(=O)c2cccc(OC)c2OC)c1OC | 42 | - | . | - | - | -
